According to ChEMBL document CHEMBL1817567, “Design of benzimidazole- and benzoxazole-2-thione derivatives as inhibitors of bacterial hyaluronan lyase” (Eur J Med Chem, 2011):
pIC50: −log10 of the molar value. Converted amounts (≈) assume the structure as drawn. The source made the active and inactive calls. The calls are words filed in the database; no cut-off is given here.

Columns and labels:
[1] = target: T1, Hyaluronidase (Bos taurus) (UniProt Q8SQG8+Q5E985); experiment: Inhibition of bovine testes hyaluronidase at 380 uM after 30 mins at pH 5 by turbidimetric analysis; type: protein assay
[2] = Inhibition of Streptococcus agalactiae 4755 hyaluronidase at pH 5.0
Procedure, shortened: (§1)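 SagHyal4755 (2.9 ng) with BSA and hyaluronan (2 mg/ml stock) in citrate–phosphate/NaCl buffer pH 5.0, 3.8% DMSO final, 30 min at 37 °C. Stopped by alkaline 2.5% CTAB, then 20 min at 25 °C. Residual-substrate turbidity read at 600 nm; no-inhibitor sample = 100%, no-enzyme sample = 0% activity. Enzyme-free compound controls were run.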

[3] = target: T1, Hyaluronidase (Bos taurus); experiment: Inhibition of bovine testes hyaluronidase at 170 uM after 30 mins at pH 5 by turbidimetric analysis; type: protein assay
[4] = target: T1, Hyaluronidase (Bos taurus); experiment: Inhibition of bovine testes hyaluronidase at 100 uM after 30 mins at pH 5 by turbidimetric analysis; type: protein assay
[5] = target: T1, Hyaluronidase (Bos taurus); experiment: Inhibition of bovine testes hyaluronidase at 200 uM after 30 mins at pH 5 by turbidimetric analysis; type: protein assay
[6] = Inhibition of Streptococcus agalactiae 4755 hyaluronidase at pH 7.4 after 3 hrs by turbidimetric analysis
Procedure, shortened: (§2)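 Same turbidimetric hyaluronan-lyase assay at pH 7.4 (citrate–phosphate/NaCl): SagHyal4755 2.9 ng, hyaluronan (2 mg/ml stock), BSA, 3.8% DMSO final, 3 h at 37 °C. CTAB (2.5%, in 0.5 M NaOH) precipitation, 20 min at 25 °C, A600. Activity scaled between no-inhibitor and no-enzyme samples.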

[7] = target: T1, Hyaluronidase (Bos taurus); experiment: Inhibition of bovine testes hyaluronidase at 190 uM after 30 mins at pH 5 by turbidimetric analysis; type: protein assay
[8] = Inhibition of Streptococcus agalactiae 4755 hyaluronidase at pH 5.0 after 30 mins by turbidimetric analysis; procedure, shortened: as §1
[9] = target: T1, Hyaluronidase (Bos taurus); experiment: Inhibition of bovine testes hyaluronidase at 4200 uM after 30 mins at pH 5 by turbidimetric analysis; type: protein assay
[10] = target: T1, Hyaluronidase (Bos taurus); experiment: Inhibition of bovine testes hyaluronidase at 460 uM after 30 mins at pH 5 by turbidimetric analysis; type: protein assay
[11] = target: T1, Hyaluronidase (Bos taurus); experiment: Inhibition of bovine testes hyaluronidase at 400 uM after 30 mins at pH 5 by turbidimetric analysis; type: protein assay
[12] = Inhibition of Streptococcus agalactiae 4755 hyaluronidase at pH 7.4; procedure, shortened: as §2
[13] = target: T1, Hyaluronidase (Bos taurus); experiment: Inhibition of bovine testes hyaluronidase at 2000 uM after 30 mins at pH 5 by turbidimetric analysis; type: protein assay
[14] = target: T1, Hyaluronidase (Bos taurus); experiment: Inhibition of bovine testes hyaluronidase at 3800 uM after 30 mins at pH 5 by turbidimetric analysis; type: protein assay
[15] = target: T1, Hyaluronidase (Bos taurus); experiment: Inhibition of bovine testes hyaluronidase at 150 uM after 30 mins at pH 5 by turbidimetric analysis; type: protein assay
[16] = target: T1, Hyaluronidase (Bos taurus); experiment: Inhibition of bovine testes hyaluronidase at 80 uM after 30 mins at pH 5 by turbidimetric analysis; type: protein assay
[17] = target: T1, Hyaluronidase (Bos taurus); experiment: Inhibition of bovine testes hyaluronidase at 63 uM after 30 mins at pH 5 by turbidimetric analysis; type: protein assay
[18] = target: T1, Hyaluronidase (Bos taurus); experiment: Inhibition of bovine testes hyaluronidase at 49 uM after 30 mins at pH 5 by turbidimetric analysis; type: protein assay
[19] = target: T1, Hyaluronidase (Bos taurus); experiment: Inhibition of bovine testes hyaluronidase at 130 uM after 30 mins at pH 5 by turbidimetric analysis; type: protein assay
[20] = target: T1, Hyaluronidase (Bos taurus); experiment: Inhibition of bovine testes hyaluronidase at 180 uM after 30 mins at pH 5 by turbidimetric analysis; type: protein assay
[21] = Inhibition of Streptococcus agalactiae 4755 hyaluronidase after 30 mins by turbidimetric analysis; procedure, shortened: as §1
Streptococcus agalactiae [22] = experiment: Inhibition of Streptococcus agalactiae 4755 hyaluronidase at 300 uM after 3 hrs at pH 7.4 by turbidimetric analysis; procedure, shortened: as §2
[23] = Aqueous solubility of the compound in water; type: physicochemical
Procedure, shortened: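 Turbidity at 600 nm of test compound in DMSO added to citrate–phosphate buffer (pH 5 and pH 7.4), water and BSA (0.2 mg/ml stock), at various concentrations, read against a water reference. Enzyme testing used only concentrations showing no turbidity.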

Streptococcus agalactiae [24] = experiment: Inhibition of Streptococcus agalactiae 4755 hyaluronidase at 150 uM after 30 mins at pH 5.0 by turbidimetric analysis; procedure, shortened: as §1
[25] = Inhibition of Streptococcus agalactiae hyaluronidase
Hyaluronidase = target: T2, Hyaluronidase (Bos taurus, UniProt Q8SQG8+Q5E985); experiment: Inhibition of bovine testes hyaluronidase after 30 mins at pH 5 by turbidimetric analysis; type: protein assay
T2 sequence (Q8SQG8 whole entry): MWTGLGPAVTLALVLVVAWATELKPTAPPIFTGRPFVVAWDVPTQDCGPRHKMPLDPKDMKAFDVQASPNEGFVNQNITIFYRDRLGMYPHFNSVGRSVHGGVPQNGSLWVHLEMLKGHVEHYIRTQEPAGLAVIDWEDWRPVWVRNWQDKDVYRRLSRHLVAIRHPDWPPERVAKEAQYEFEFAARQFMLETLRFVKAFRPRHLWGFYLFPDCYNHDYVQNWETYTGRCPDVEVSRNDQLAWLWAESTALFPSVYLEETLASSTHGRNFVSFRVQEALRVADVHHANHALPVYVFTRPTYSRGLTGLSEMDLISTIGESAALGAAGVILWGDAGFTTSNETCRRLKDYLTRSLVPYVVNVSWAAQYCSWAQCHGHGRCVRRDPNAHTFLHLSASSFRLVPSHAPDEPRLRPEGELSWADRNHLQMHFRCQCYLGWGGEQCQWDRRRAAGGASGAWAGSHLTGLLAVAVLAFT
T2 sequence (Q5E985 whole entry): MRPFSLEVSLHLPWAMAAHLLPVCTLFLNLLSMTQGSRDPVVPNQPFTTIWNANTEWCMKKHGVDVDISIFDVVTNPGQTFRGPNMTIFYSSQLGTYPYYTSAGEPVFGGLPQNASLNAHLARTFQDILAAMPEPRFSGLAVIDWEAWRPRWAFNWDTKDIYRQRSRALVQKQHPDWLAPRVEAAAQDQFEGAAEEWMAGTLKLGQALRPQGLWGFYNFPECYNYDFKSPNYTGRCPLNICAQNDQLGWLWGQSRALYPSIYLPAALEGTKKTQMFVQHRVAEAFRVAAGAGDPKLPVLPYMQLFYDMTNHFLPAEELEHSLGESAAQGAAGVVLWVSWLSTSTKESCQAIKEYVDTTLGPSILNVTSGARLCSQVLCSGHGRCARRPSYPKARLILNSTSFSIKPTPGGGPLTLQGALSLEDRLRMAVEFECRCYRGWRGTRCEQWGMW

Streptococcus agalactiae [26] = experiment: Inhibition of Streptococcus agalactiae 4755 hyaluronidase at 1000 uM after 3 hrs at pH 7.4 by turbidimetric analysis; procedure, shortened: as §2
Streptococcus agalactiae [27] = experiment: Inhibition of Streptococcus agalactiae 4755 hyaluronidase at 400 uM after 30 mins at pH 5.0 by turbidimetric analysis; procedure, shortened: as §1

inhibition [1]	inhibition [3]	inhibition [4]	inhibition [5]	inhibition [7]	pIC50 [8]	inhibition [9]	inhibition [10]	inhibition [11]	inhibition [13]	inhibition [14]	inhibition [15]	inhibition [16]	inhibition [17]	inhibition [18]	inhibition [19]	inhibition [20]	solubility [23] [µM]	SMILES	other results
inactive	inactive	inactive	inactive	inactive	4.96	inactive	inactive	inactive	inactive	inactive	inactive	inactive	inactive	inactive	inactive	inactive		CCCCCCCCCCn1c(-c2ccc(OS(N)(=O)=O)cc2)cc2ccc(OS(N)(=O)=O)cc21	pIC50 [2]: 4.96; pIC50 [6]: 4.80; pIC50 [12]: 4.80
inactive	inactive	inactive	inactive	inactive	5.38	inactive	inactive	inactive	inactive	inactive	inactive	inactive	inactive	inactive	inactive	inactive		CCCCCCCCCCCCCCCC(=O)OC[C@H](O)[C@H]1OC(=O)C(O)=C1O [ASCORBYL PALMITATE]	pIC50 [21]: 5.38
inactive	inactive	inactive	inactive	inactive		inactive	inactive	inactive	inactive	inactive	inactive	inactive	inactive	inactive	inactive	inactive	150 (≈ 35 µg/mL)	CCCCCC(=O)n1c(=O)oc2ccccc21	inhibition (Streptococcus agalactiae [22]): inactive; inhibition (Streptococcus agalactiae [24]): inactive
																		CC1(C)[C@@H](O)CC[C@]2(C)[C@H]3C(=O)C=C4[C@@H]5C[C@@](C)(C(=O)O)CC[C@]5(C)CC[C@@]4(C)[C@]3(C)CC[C@@H]12 [ENOXOLONE]	pIC50 [25]: 4.22
																		Oc1ccc(-c2[nH]c3ccccc3c2-c2ccccc2)cc1	IC50 (Hyaluronidase): 107 µM
inactive	inactive	inactive	inactive	inactive		inactive	inactive	inactive	inactive	inactive	inactive	inactive	inactive	inactive	inactive	inactive	400 (≈ 71.7 µg/mL)	CCn1c(=S)oc2ccccc21	inhibition (Streptococcus agalactiae [26]): 17%; inhibition (Streptococcus agalactiae [27]): 46%
